A short description of assay [1]: Binding affinity to sigma 2 receptor. Summed up:
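Rat whole-brain homogenate without cerebellum (400–500 μg) incubated with 3 nM [3H]DTG plus 300 nM (+)-pentazocine to mask sigma-1 sites. […] Filtration through PEI-soaked glass fiber, scintillation counting, run in duplicate. Ki by Cheng-Prusoff.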

The nature of assay [2]: Displacement of [3H]di-o-tolylguanidine from sigma 2 receptor in rat brain membrane after 120 mins. The class given is cell membranes. Summed up: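 Rat whole-brain homogenate without cerebellum (400–500 μg) incubated with 3 nM [3H]DTG plus 300 nM (+)-pentazocine to mask sigma-1 sites. Filtration through PEI-soaked glass fiber, scintillation counting, run in duplicate. Ki by Cheng-Prusoff.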

Assay [3] addresses Sigma non-opioid intracellular receptor 1 (Rattus norvegicus, UniProt Q9R0C9). Nature of the assay: Displacement of (-)-[3H]pentazocine from sigma 1 receptor in rat brain membrane after 120 mins. It counts as cell membranes.
Another assay is filed under the species Rattus norvegicus. Nature of the assay: Selectivity ratio of Ki for sigma 1 receptor in rat brain membrane to sigma 2 receptor in rat brain membrane. It counts as cell membranes.

For 13 compounds, Ki and Ratio Ki results are on record in ChEMBL document CHEMBL1828538, “Synthesis and pharmacological evaluation of indole-based sigma receptor ligands” (Eur J Med Chem, 2011).

The structures appear in SMILES notation.

Chain of Sigma non-opioid intracellular receptor 1 (Q9R0C9 whole entry): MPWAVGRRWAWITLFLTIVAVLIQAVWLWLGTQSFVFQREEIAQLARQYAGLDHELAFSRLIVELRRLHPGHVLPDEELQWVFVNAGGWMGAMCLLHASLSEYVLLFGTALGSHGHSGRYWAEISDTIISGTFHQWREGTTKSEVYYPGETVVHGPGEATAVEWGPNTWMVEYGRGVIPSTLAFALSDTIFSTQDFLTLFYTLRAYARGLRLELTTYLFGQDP

As to `COc1cc2c(cc1OC)CN(CCCCNC(=O)c1cc(Br)cc(OC)c1OC)CC2`, in assay [1], the Ki – broadly, the equilibrium dissociation constant of an inhibitor or competing ligand from its target – worked out at 8.2 nM.

In the case of `CC(=O)c1ccc2c(ccn2CCCCN2CCN(C3CCCCC3)CC2)c1`, the Ki is 2.31 nM in assay [2] and 5.33 nM in assay [3]. Also, the Ratio Ki in the assay listed under Rattus norvegicus turned out to be 2.3.

`COc1cc2c(cc1OC)CN(CCCCn1ccc3ccccc31)CC2` yielded a Ki in assay [3] of 141 nM.

For the compound `COc1cc2c(cc1OC)CN(CCCCn1cc(-c3ccccc3)c3ccccc31)CC2`, the Ki in assay [2] came to 46.3 nM; in assay [3] it was 714 nM. The Ratio Ki in the assay filed under Rattus norvegicus amounted to 15.4.

As to `Fc1ccc(N2CCN(CCCCn3cc(-c4ccoc4)c4ccccc43)CC2)cc1`, the results for the Ki in assay [2] and in assay [3] were 157 nM and 279 nM, respectively. Further, the Ratio Ki in the assay filed under Rattus norvegicus was 1.8.

In turn, `Fc1ccc(N2CCN(CCCCn3ccc4ccccc43)CC2)cc1` came in with a Ki in assay [3] of 71.5 nM. Besides, the Ratio Ki in the assay filed under Rattus norvegicus amounted to 5.4.

For `CC(=O)c1ccc2c(ccn2CCCCN2CCN(c3ccc(F)cc3)CC2)c1`, the Ki was 3.3 nM in assay [2] and 2.13 nM in assay [3]. Moreover, the Ratio Ki in the assay filed under Rattus norvegicus was 0.6.

`c1ccc(-c2cn(CCCCN3CCN(C4CCCCC4)CC3)c3ccccc23)cc1`: the values for the Ki in assay [2] and in assay [3] were 12.3 nM and 92.4 nM, respectively. Moreover, in the assay filed under Rattus norvegicus, the Ratio Ki came to 7.5.

Regarding `COc1cc2c(cc1OC)CN(CCCCn1cc(-c3ccoc3)c3ccccc31)CC2`, the figures for the Ki in assay [2] and in assay [3] were 12 nM and 614 nM, respectively. Moreover, in the assay filed under Rattus norvegicus, the Ratio Ki was 51.1.

As to `c1ccc2c(c1)c(-c1ccoc1)cn2CCCCN1CCN(C2CCCCC2)CC1`, the inhibitory constant (Ki) came to 10.1 nM in assay [2] and 34.5 nM in assay [3]. Also, the Ratio Ki in the assay filed under Rattus norvegicus was determined as 3.4.

As for `COc1cc2c(cc1OC)CN(CCCCn1ccc3cc(C(C)=O)ccc31)CC2`, the Ki was 1.42 nM in assay [2] and 14.6 nM in assay [3]. Moreover, the Ratio Ki in the assay listed under Rattus norvegicus turned out to be 10.2.

As to `Fc1ccc(-c2cn(CCCCN3CCN(C4CCCCC4)CC3)c3ccccc23)cc1`, the Ratio Ki in the assay listed under Rattus norvegicus amounted to 4.

For the compound `Fc1ccc(N2CCN(CCCCn3cc(-c4ccccc4)c4ccccc43)CC2)cc1`, the Ki is 9.96 nM in assay [2] and 222 nM in assay [3]. For the same compound, the Ratio Ki in the assay listed under Rattus norvegicus came out at 22.3.
